In paper PMC4409664 (Cell, 2015):

Tests used:
Format in all cases: binding
[1] = tested on: human TTR; assay: RBP-TTR coimmunoprecipitation from HeLa conditioned media; conditions: HeLa cotransfected, HA immunoprecipitates
Outline: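 HeLa cells cotransfected with myc-tagged TTR plus wild-type or mutant N-terminal HA-tagged human RBP plasmids. Secreted RBP complexes pulled from conditioned media with anti-HA agarose beads and washed in PBS. Western blot of immunoprecipitates probed first for TTR, then for HA.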

[2] = In vitro retinol titration by fluorescence enhancement; conditions: read-out: Kd for retinol; apo-RBP^HA, PBS, fluorescence ex 330 nm, em 460 nm
Outline: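 Apo RBP-HA was immunopurified from serum-free HeLa conditioned medium, eluted with HA peptide, dialyzed into PBS and checked for homogeneity by gel. Equal amounts of protein (380 nM) were loaded with fresh all-trans retinol (0 to 5 µM) for 1 hr in PBS. Retinol fluorescence enhancement (ex 330, em 460 nm) was read on a microplate reader. Parallel runs used PBS with 0.1% phosphatidylcholine vesicles.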

[3] = target: T1, STRA6 (Homo sapiens, UniProt Q9BX79); assay: STRA6-RBP equilibrium and kinetic analysis by ELISA on STRA6+ HEK293T cells; conditions: read-out: Kd for STRA6, apo RBP^HA, 90 min at 37°C
T1 sequence (Q9BX79 1-667): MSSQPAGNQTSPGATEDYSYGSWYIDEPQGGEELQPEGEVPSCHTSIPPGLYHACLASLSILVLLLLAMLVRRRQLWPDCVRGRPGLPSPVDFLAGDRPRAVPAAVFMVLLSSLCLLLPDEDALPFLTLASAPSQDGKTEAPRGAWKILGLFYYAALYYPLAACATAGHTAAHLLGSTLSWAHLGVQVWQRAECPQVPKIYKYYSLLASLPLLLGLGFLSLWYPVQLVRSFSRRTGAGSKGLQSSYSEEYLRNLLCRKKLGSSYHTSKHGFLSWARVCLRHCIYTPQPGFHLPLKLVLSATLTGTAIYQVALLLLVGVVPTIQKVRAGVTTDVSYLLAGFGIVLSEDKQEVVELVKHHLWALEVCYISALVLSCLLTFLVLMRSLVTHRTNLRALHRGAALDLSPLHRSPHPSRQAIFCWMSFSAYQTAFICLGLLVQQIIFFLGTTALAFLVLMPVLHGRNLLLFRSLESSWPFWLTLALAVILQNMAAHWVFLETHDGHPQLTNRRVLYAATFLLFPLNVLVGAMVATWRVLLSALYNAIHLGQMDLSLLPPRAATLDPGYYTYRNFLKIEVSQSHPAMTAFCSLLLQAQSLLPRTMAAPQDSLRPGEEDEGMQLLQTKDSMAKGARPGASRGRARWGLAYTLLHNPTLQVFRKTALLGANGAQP
Outline: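 Cells transfected with STRA6myc or vector were grown on poly-D-lysine. They were incubated 90 min at 37°C with medium containing 0–80 µg/mL apo RBP-HA and 0.5% BSA, washed in ice-cold HBSS, and bound RBP was eluted with 25 mM glycine HBSS pH 3. RBP was quantified by ELISA, with control-cell binding subtracted. Kd came from isotherms and reciprocal plots. TTR affinity was measured by SPR, running a TTR series over captured apo His-RBP.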

serum retinol binding protein [WT]
interaction with human TTR in coimmunoprecipitation [1]: interacted strongly | Kd [2]: ~0.08 µM | Kd [3]: 0.059 µM
